Series [1] is described as follows: Toxicity in mouse assessed as maximum tolerated dose. In kind it is organism-based. To be noted: in vivo. Put shortly:
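Tolerability was determined in ICR mice, with the compound formulated in a co-solvent of 80% Tween 80 and 20% Captex 200.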

A further series deals with A-375. The series is described as follows: Antiproliferative activity against human A375 cells after 48 hrs by SRB assay. In kind it is functional, cell-based. Particulars: A-375, 48 h. Put shortly: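 Melanoma lines and control fibroblasts grown at 37 °C, 5% CO2, then exposed to a wide concentration range for 48 h in round-bottom 96-well plates. Fixed with 10% TCA, stained with SRB, protein read at 560 nm. IC50 (50% growth inhibition versus untreated) obtained by nonlinear regression.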
On the technique in general: The SRB assay estimates cell density from bound dye.

The nature of series [2]: Selectivity ratio of IC50 for human fibroblasts to IC50 for human melanoma cells. In kind it is ADME. Particulars: human fibroblasts and human melanoma cells, read-out: Ratio IC50.

In general, MTD refers to the highest dose tested that stayed within the study's limit of toxicity. In general, IC50 refers to the point on the concentration scale where inhibition reaches its midpoint. High values mean lower potency, low ones higher potency.

On to `CCCCCCCCCCCCCCCCNC(=O)[C@@H]1CSC(c2ccc(NC(C)=O)cc2)N1` (mixture of isomers), for which the MTD in series [1] turned out to be 42 mg/kg.

With `CCCCCCCCCCCCCCCCCCNC(=O)[C@@H]1CSC(c2ccccc2)N1` (mixture of isomers), it took 15 µM to reach half-maximal inhibition in the series on A-375 (IC50). The selectivity ratio in series [2] turned out to be 2.6.

These data come from ChEMBL document CHEMBL1159121, “Synthesis, in vitro structure-activity relationship, and in vivo studies of 2-arylthiazolidine-4-carboxylic acid amides as anticancer agents” (Bioorg Med Chem, 2010).
